Bioassay records deposited in PubChem by The Scripps Research Institute Molecular Screening Center.
S1P3 ag: agonists of human S1P3 receptor. S1P3 NFAT-BLA reporter cells, agonism, FRET ratio; relative to 1 µM S1P, basal subtracted. activation, % at 4.5 µM. 0.1% of 60,000 active;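 active = activation above the screen-wide mean plus 3 SD, cut at about 4.5% in these data, passing the limit was not always enough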
Target sequence (Q99500 whole entry, looked up): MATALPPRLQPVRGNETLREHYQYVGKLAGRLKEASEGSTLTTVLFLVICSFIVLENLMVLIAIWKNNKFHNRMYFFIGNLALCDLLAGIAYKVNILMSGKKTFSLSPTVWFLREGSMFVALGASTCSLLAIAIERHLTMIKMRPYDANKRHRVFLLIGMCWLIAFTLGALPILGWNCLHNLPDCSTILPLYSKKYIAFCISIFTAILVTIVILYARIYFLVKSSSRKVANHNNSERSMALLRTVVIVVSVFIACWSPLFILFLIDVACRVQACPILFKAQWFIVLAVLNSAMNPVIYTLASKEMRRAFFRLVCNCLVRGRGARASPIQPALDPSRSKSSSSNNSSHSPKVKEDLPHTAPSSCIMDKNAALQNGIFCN
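material = human S1P3 NFAT-BLA reporter CHO cells | schedule = 4 h compound at 37 °C, 2 h substrate at RT | measured by = fluorescent BLA substrate, ex 405 nm, em 460/535 nm ratio | controls = 1 µM S1P reference | replication = primary once, confirmation triplicate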
S1P1 ag-PAM: activates or potentiates agonism at human S1P1 receptor; P21453; S1P1 CRE-bla cells, forskolin, beta-lactamase FRET, potentiator mode; S1P1 agonist co-added at EC20, 2 nM; 100% = saturating reference agonist, 0% = basal; activation, % at 9.5 µM; 0.57% of 56,000 active;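 active = activation above a cutoff set at the mean activation of all tested compounds plus 3 SD, cut at about 54% in these data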;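 also: forskolin at 4 µM as EC80 and the EC20 agonist is SEW2871; 100% = SEW2871 at its EC100 plus forskolin at EC80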
HTR1A agonist: agonists of human 5-HT1a serotonin receptor; activation, % at 10 µM; 0.56% of 65,000 active; P08908; CHO 5-HT1a Ga15 NFAT-bla reporter, FRET ratio; 0% basal, 100% maximal reference agonist;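 active = activation above the screen-wide mean activation plus 3 SD, cut at about 19% in these data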;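 also: 0% = DMSO wells and 100% = 5-CT at EC100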
HTR1E antagonist: blocks the human 5-HT1E serotonin receptor; 0.99% of 65,000 active; CHO 5-HT1E Ga15 NFAT-bla reporter, FRET, antagonist; inhibition, % at 6 µM; AID 571; P28566;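 active = inhibition above a set limit, the mean inhibition across every tested compound plus 3 SD, cut at about 29% in these data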;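 also: signal is the 460 over 535 nm emission ratio of beta-lactamase substrate; 0% = agonist plus DMSO wells and 100% = wells without agonist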
5HT1E ag: 5-HT1E (human) receptor agonism. CHO 5-HT1E Ga15 NFAT-bla reporter, FRET; 0% DMSO wells, 100% control agonist wells. activation, % at 6 µM. 0.69% of 65,000 active. AID 574;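 active = activation above a set limit, the screen-wide mean activation plus 3 SD, cut at about 8.5% in these data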;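 also: 100% = positive control agonist at 1 µM giving full maximal response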
5-HT1A blocker: antagonists of human 5-HT1a serotonin receptor; P08908; CHO 5-HT1a Ga15 NFAT-bla reporter, antagonist mode; inhibition, % at 10 µM; 0.68% of 62,000 active;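 active = inhibition above the mean of all tested compounds plus 3 SD, cut at about 43% in these data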;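 also: receptor stimulated by 5-CT agonist at 100 nM near EC80; beta-lactamase reporter measured by ratiometric fluorescence of a cleavable substrate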
Starred values were filed as active, the others as inactive; x = no result shown. Sampled rows, rich in hits. Any-hit rate of the full collection: about 3%.

SMILES	S1P3 ag	S1P1 ag-PAM	HTR1A agonist	HTR1E antagonist	5HT1E ag	5-HT1A blocker
Cc1c(C(=O)O)c2cc(O)ccc2n1-c1ccccc1	-0.5	7.4	-4.0	16.4	-1.5	12.7
CN(C)CCCN1c2ccccc2Sc2ccccc21	-1.4	3.7	-0.9	-9.1	4.5	x
O=C(CSc1nnc(COc2ccc3c(c2)CCCC3)o1)Nc1ccc(F)cc1	-1.0	-7.6	-1.2	3.8	9.3*	-0.3
C=CCn1c(=O)c2ccccc2n2c(SC(C)C(=O)Nc3nc(-c4ccccc4)cs3)nnc12 (stereo not given)	-0.8	4.1	0.6	38.3*	0.0	0.2
CC(=O)Nc1cccc(NC(=O)CCCC(=O)O)c1	-1.2	-21.0	-3.0	3.7	28.3*	4.7
CC(=O)c1ccc(Oc2ncnc3sccc23)c(CN2CCOCC2)c1	-0.1	-17.9	-0.6	-6.3	0.3	-3.5
Cc1cc(=O)oc2cc(OCC(O)CN3CCN(c4ccc(F)cc4)CC3)ccc12 (stereo not given)	x	x	0.5	3.2	-0.6	16.6
CN(C)CCNc1oc(COc2cccc(Cl)c2)nc1C#N	-1.3	-2.0	-6.8	4.0	-1.1	3.3
Fc1ccc(COc2ccc(/C=N/n3cnnc3)cc2)cc1	-1.4	64.5*	-1.5	3.7	1.1	1.5
Cc1cccc(N2CCN(C(=O)c3ccncc3)CC2)c1C	-0.4	x	2.2	-3.5	18.7*	-6.9
CCOc1ccccc1NC(=O)NC1CCN(CC(=O)Nc2ccc3c(c2)OCCO3)CC1	-0.2	3.6	0.7	-1.5	-0.6	0.3
Cc1cc2c(cc(C(=O)OCC(=O)NCc3cccs3)n2C(C)C)o1	-0.7	21.1	-3.2	38.0*	0.0	35.5
CC[C@@H](C)[C@H](NC(=O)OC(C)(C)C)c1nnc(S(=O)(=O)Cc2cc(C)ccc2C)o1	-2.1	24.9	1.0	35.1*	-0.1	57.4*
Cc1ccnc(NC(=O)CCCOc2cc(=O)n(C)c3ccccc23)c1	-0.7	-25.2	0.0	19.6	-0.9	65.7*
N#Cc1nc(COc2ccc(Cl)cc2)oc1N1CCCCCC1	-1.2	x	-2.0	15.1	-0.4	28.4
CC1(C)CC(=O)C(C=NCc2ccc3c(c2)OCO3)=C(O)C1	-0.7	-19.0	-3.1	4.5	-0.3	-5.1
Cc1cccc(-c2cc3nc4c(c(N5CCOCC5)n3n2)CCCC4)c1	-0.2	-35.6	-3.1	39.6*	-0.1	27.4
CCC(NC(=O)c1ccccc1NC(=O)c1ccco1)C(=O)NC1CCCCC1 (stereo not given)	-1.8	7.0	-3.2	3.0	-0.8	21.5
Cc1nc2c(sc3nc4c(cc32)COC(C)(C)C4)c(=O)n1CC(=O)NCc1ccco1	x	x	-3.1	30.6*	-0.5	16.7
Cc1ccc(OCc2nc(-c3ccccc3)no2)c(C)c1	-0.9	77.8*	-2.1	-4.3	-0.4	-1.2
CCCCN(CC)CCNC(=O)C1c2cc(OC)c(OC)cc2C(=O)N2CCc3ccccc3C12 (stereo not given)	7.4	-26.0	-4.2	-10.2	0.3	-2.3
OCCN1CCN(CC(O)COc2ccc3c(c2)OCO3)CC1 (stereo not given)	0.4	9.2	0.5	-5.2	16.3*	-1.5
COc1cccc(C(=O)NCC(=O)N2CCC(C)CC2)c1	x	x	-0.2	-1.7	-0.3	-2.3
COCCN(C(=O)Cc1cccs1)c1nnc(-c2cccnc2)s1	-0.4	23.9	-1.8	2.7	-0.6	-13.2
CN1CCN(c2ccccc2NC(=O)c2ccc(Br)o2)CC1	-1.0	-4.9	1.7	8.2	13.4*	16.5
SMILES	S1P3 ag	S1P1 ag-PAM	HTR1A agonist	HTR1E antagonist	5HT1E ag	5-HT1A blocker
CCOc1ccccc1-n1nnnc1SCC(=O)NC(=O)NCc1ccco1	-0.8	-7.6	0.7	0.9	0.3	-2.3
CCOc1ccc(NC(=O)CN(C)CC(=O)Nc2ccccc2C#N)cc1OCC	0.2	-7.4	288.6*	7.2	-0.5	-9.8
CCn1c(=O)c(C(=O)Nc2nc3ccccc3[nH]2)c(O)c2ccccc21	-0.4	55.2	-2.0	64.2*	3.1	56.9*
COc1ccc(Cl)cc1-c1nc(-c2ccc(NC(=O)c3ccncc3)cc2)no1	-0.1	26.4	-2.5	0.0	0.2	-8.4
COCCn1c(=O)[nH]c2cc(C(=O)NCCN3CCN(c4cccc(Cl)c4)CC3)ccc2c1=O	x	x	27.8*	7.7	1.8	22.6
Cc1ccc2[nH]c(-c3ccccc3)cc(=O)c2c1	-1.8	3.6	-4.4	70.0*	0.0	35.4
Cc1[nH]nc2c1C(C(C)C)C(C#N)=C(N)O2 (stereo not given)	-0.1	-1.5	-5.8	0.4	0.3	11.9
Cc1cc(C)cc(OCC(=O)Nc2cccc(-c3nnc(-c4ccco4)o3)c2)c1	0.5	x	19.6*	-8.5	0.3	-12.2
Cc1cccc(OCCn2c(NC(=O)c3ccco3)nc3ccccc32)c1	-1.1	3.3	-1.5	-10.4	0.2	54.7*
CCn1nnc(-c2ccccc2NC(=O)c2cccc(-n3cnnn3)c2)n1	-0.2	-9.8	-0.5	2.7	0.8	-16.8
Cc1noc(C)c1S(=O)(=O)N1CCCC(C(=O)NCCc2ccc(Cl)cc2)C1 (stereo not given)	-0.3	7.5	0.3	4.9	-0.5	12.9
CCn1c(Cn2nnc(-c3ccccc3)n2)nnc1SCC(=O)Nc1ccccc1	-0.7	-4.5	-3.3	-16.2	1.0	-2.9
Cc1cccc2cc3c(nc12)SC(=NCC1CCCO1)N(Cc1ccco1)C3 (stereo not given)	-0.5	-3.6	-3.4	31.6*	0.9	57.2*
COc1cc2c(cc1OC)CN(C(=O)c1ccc(OC)c(S(=O)(=O)N3CCOCC3)c1)CC2	-0.2	-4.1	-4.1	4.5	0.7	-6.3
CCn1c(=O)cc(SCC(=O)NCCCN2CCN(c3ccccc3F)CC2)c2ccccc21	-1.7	-11.4	7.7	-11.3	1.2	68.6*
COc1cccc(-n2c(SCC(=O)Nc3cc(C)on3)nc3c([nH]c4ccccc43)c2=O)c1	0.1	-59.0	-0.5	32.3*	0.3	28.4
O=S(=O)(CCSc1nc2ccccc2o1)c1nc2ccccc2s1	-1.1	55.1	-3.6	21.9	-1.0	47.3*
O=C(c1ccccc1)c1ccc(OCC(O)CN2CCCCC2)cc1 (stereo not given)	-0.3	x	-2.6	-2.0	0.1	0.5
O=C1CCCC2=C1C(O)(C(F)(F)F)C(=O)N2Cc1ccccc1 (stereo not given)	0.2	-13.3	-0.4	-9.5	-1.2	-2.3
CCOc1ccc(-c2nnc(-c3ccco3)o2)cc1OCC	0.0	99.3*	-1.6	-0.6	0.2	-13.5
COC(=O)c1c(C)n(-c2ccc(OC)cc2)c2ccc(O)cc12	-1.1	65.6*	-0.2	5.8	-0.2	35.2
CCOC(=O)CNC(=O)C(NC(=O)C1CCC(C)CC1)C(C)CC (stereo not given)	x	x	-0.3	-5.5	-0.8	-4.6
Cn1c(C(=O)NCCCN2CCCC2=O)cc2c(=O)n3ccccc3nc21	0.6	2.3	-0.2	30.4*	-0.2	3.1
COc1cc(C(=O)N2CCN(c3cccc(C)c3C)CC2)cc(OC)c1OC	-2.1	1.6	-1.7	50.1*	0.5	21.0
